Source: ChEMBL document CHEMBL2380295, “Structure-activity studies on the side chain of a simplified analog of aplysiatoxin (aplog-1) with anti-proliferative activity” (Bioorg Med Chem, 2013)

What was measured:
[1] = tested on: PC-3; assay: Growth inhibition of human PC3 cells after 48 hrs by sulforhodamine B assay; format: functional; settings: PC-3, 48 h
Method in brief: (§1)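 Yamori 39-line human cancer panel, NCI method with modifications. Cells plated in RPMI 1640 plus 5% FBS, attached overnight, then exposed 48 h to compound at 10^-8, 10^-7, 10^-6, 10^-5 and 10^-4 M. Sulforhodamine B staining read at 525 nm; % growth = 100[(T−T0)/(C−T0)] from duplicate-point averages, with T0 the time-zero absorbance. GI50 is the concentration giving 50.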

[2] = biological target: T1, Protein kinase C delta type (Homo sapiens, UniProt Q05655); assay: Inhibition of [3H]PDBu binding to PKCdelta-C1B domain peptide (unknown origin)
Method in brief: (§2)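 Competitive [3H]PDBu binding used 14 or 40 nM PKCδ C1 peptide and 20 nM [3H]PDBu (19.6 Ci/mmol), in 50 mM Tris-maleate (pH 7.4 at 4 °C) with 50 µg/mL phosphatidylserine, 3 mg/mL bovine γ-globulin and varied inhibitor concentrations. IC50 was taken as 50% inhibition of specific binding. Ki was derived by the Sharkey–Blumberg method.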

[3] = Octanol-water partition coefficient, log P of the compound by HPLC analysis; format: physicochemical
Method in brief: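 log P was estimated from HPLC retention, with column dead time measured using unretained formamide.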

[4] = tested on: SNB-75; assay: Growth inhibition of human SNB75 cells after 48 hrs by sulforhodamine B assay; format: functional; settings: SNB-75, 48 h; method in brief: as §1
[5] = tested on: OVCAR-5; assay: Growth inhibition of human OVCAR5 cells after 48 hrs by sulforhodamine B assay; format: functional; settings: OVCAR-5, 48 h; method in brief: as §1
[6] = tested on: DMS-114; assay: Growth inhibition of human DMS114 cells after 48 hrs by sulforhodamine B assay; format: functional; settings: DMS-114, 48 h; method in brief: as §1
[7] = tested on: DMS-273; assay: Growth inhibition of human DMS273 cells after 48 hrs by sulforhodamine B assay; format: functional; settings: DMS-273, 48 h; method in brief: as §1
[8] = tested on: NCI-H522; assay: Growth inhibition of human NCI-H522 cells after 48 hrs by sulforhodamine B assay; format: functional; settings: NCI-H522, 48 h; method in brief: as §1
[9] = tested on: NCI-H23; assay: Growth inhibition of human NCI-H23 cells after 48 hrs by sulforhodamine B assay; format: functional; settings: NCI-H23, 48 h; method in brief: as §1
[10] = tested on: HT-29; assay: Growth inhibition of human HT-29 cells after 48 hrs by sulforhodamine B assay; format: functional; settings: HT-29, 48 h; method in brief: as §1
[11] = tested on: St-4; assay: Growth inhibition of human St-4 cells after 48 hrs by sulforhodamine B assay; format: functional; settings: St-4, 48 h; method in brief: as §1
[12] = tested on: SNB-78; assay: Growth inhibition of human SNB78 cells after 48 hrs by sulforhodamine B assay; format: functional; settings: SNB-78, 48 h; method in brief: as §1
[13] = tested on: SF-268; assay: Growth inhibition of human SF268 cells after 48 hrs by sulforhodamine B assay; format: functional; settings: SF-268, 48 h; method in brief: as §1
[14] = tested on: OVCAR-4; assay: Growth inhibition of human OVCAR4 cells after 48 hrs by sulforhodamine B assay; format: functional; settings: OVCAR-4, 48 h; method in brief: as §1
[15] = tested on: NCI-H226; assay: Growth inhibition of human NCI-H226 cells after 48 hrs by sulforhodamine B assay; format: functional; settings: NCI-H226, 48 h; method in brief: as §1
[16] = Growth inhibition of human HCC2998 cells after 48 hrs by sulforhodamine B assay; format: functional; settings: HCC 2998, 48 h; method in brief: as §1
[17] = tested on: MKN-74; assay: Growth inhibition of human MKN74 cells after 48 hrs by sulforhodamine B assay; format: functional; settings: MKN-74, 48 h; method in brief: as §1
[18] = tested on: MCF7; assay: Growth inhibition of human MCF7 cells after 48 hrs by sulforhodamine B assay; format: functional; settings: MCF7, 48 h; method in brief: as §1
[19] = Cytotoxicity against human Raji cells assessed as cell viability at 10^-7 M; format: cell-based; settings: read-out: Activity
[20] = tested on: LOX IMVI; assay: Growth inhibition of human LOXIMVI cells after 48 hrs by sulforhodamine B assay; format: functional; method in brief: as §1
[21] = tested on: DU-145; assay: Growth inhibition of human DU145 cells after 48 hrs by sulforhodamine B assay; format: functional; settings: DU-145, 48 h; method in brief: as §1
[22] = tested on: Human gammaherpesvirus 4; assay: Induction of EBV-early antigen expressed in human Raji cells at 10^-7 M after 48 hrs by immunofluorescence assay relative to control; format: organism-based; settings: human gammaherpesvirus 4, raji, 0.1 µM
Method in brief: (§3)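 Raji B-lymphoblastoid cells (5 × 10^5/mL) in RPMI 1640 with 10% FBS, with 4 mM sodium n-butyrate as synergist and test compound at 10^-7 or 10^-6 M (final DMSO 0.4%). Incubated 48 h at 37 °C under 5% CO2. Smears were stained by indirect immunofluorescence using NPC patient serum and FITC anti-human IgG. At least 500 cells counted; % EA-positive recorded; n = 3, SEM.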

[23] = tested on: U-251; assay: Growth inhibition of human U251 cells after 48 hrs by sulforhodamine B assay; format: functional; settings: U-251, 48 h; method in brief: as §1
[24] = tested on: KM12; assay: Growth inhibition of human KM12 cells after 48 hrs by sulforhodamine B assay; format: functional; settings: KM12, 48 h; method in brief: as §1
[25] = tested on: MKN-45; assay: Growth inhibition of human MKN45 cells after 48 hrs by sulforhodamine B assay; format: functional; settings: MKN-45, 48 h; method in brief: as §1
[26] = Cytotoxicity against human Raji cells assessed as cell viability at 10^-6 M; format: cell-based; settings: read-out: Activity
[27] = tested on: HCT-15; assay: Growth inhibition of human HCT15 cells after 48 hrs by sulforhodamine B assay; format: functional; settings: HCT-15, 48 h; method in brief: as §1
[28] = tested on: SK-OV-3; assay: Growth inhibition of human SKOV3 cells after 48 hrs by sulforhodamine B assay; format: functional; settings: SK-OV-3, 48 h; method in brief: as §1
[29] = tested on: MKN-28; assay: Growth inhibition of human MKN28 cells after 48 hrs by sulforhodamine B assay; format: functional; settings: MKN-28, 48 h; method in brief: as §1
[30] = tested on: OVCAR-3; assay: Growth inhibition of human OVCAR3 cells after 48 hrs by sulforhodamine B assay; format: functional; settings: OVCAR-3, 48 h; method in brief: as §1
[31] = tested on: MKN-7; assay: Growth inhibition of human MKN7 cells after 48 hrs by sulforhodamine B assay; format: functional; settings: MKN-7, 48 h; method in brief: as §1
[32] = tested on: SF-295; assay: Growth inhibition of human SF295 cells after 48 hrs by sulforhodamine B assay; format: functional; settings: SF-295, 48 h; method in brief: as §1
[33] = tested on: ACHN; assay: Growth inhibition of human ACHN cells after 48 hrs by sulforhodamine B assay; format: functional; method in brief: as §1
[34] = tested on: MDA-MB-231; assay: Growth inhibition of human MDA-MB-231 cells after 48 hrs by sulforhodamine B assay; format: functional; settings: MDA-MB-231, 48 h; method in brief: as §1
[35] = Growth inhibition of human BSY1 cells after 48 hrs by sulforhodamine B assay; format: functional; settings: BSY-1, 48 h; method in brief: as §1
[36] = tested on: HCT-116; assay: Growth inhibition of human HCT116 cells after 48 hrs by sulforhodamine B assay; format: functional; settings: HCT-116, 48 h; method in brief: as §1
[37] = Growth inhibition of human HBC4 cells after 48 hrs by sulforhodamine B assay; format: functional; settings: HBC4, 48 h; method in brief: as §1
[38] = tested on: OVCAR-8; assay: Growth inhibition of human OVCAR8 cells after 48 hrs by sulforhodamine B assay; format: functional; settings: OVCAR-8, 48 h; method in brief: as §1
[39] = tested on: NCI-H460; assay: Growth inhibition of human NCI-H460 cells after 48 hrs by sulforhodamine B assay; format: functional; settings: NCI-H460, 48 h; method in brief: as §1
[40] = biological target: T1, Protein kinase C delta type; assay: Inhibition of [3H]PDBu binding to PKCdelta-C1A domain peptide (unknown origin); method in brief: as §2
[41] = Growth inhibition of human MKN1 cells after 48 hrs by sulforhodamine B assay; format: functional; settings: MKN-1, 48 h; method in brief: as §1
[42] = tested on: A549; assay: Growth inhibition of human A549 cells after 48 hrs by sulforhodamine B assay; format: functional; settings: A549, 48 h; method in brief: as §1
[43] = Growth inhibition of human RXF631L cells after 48 hrs by sulforhodamine B assay; format: functional; settings: RXF 631, 48 h; method in brief: as §1
[44] = tested on: Human gammaherpesvirus 4; assay: Induction of EBV-early antigen expressed in human Raji cells at 10^-6 M after 48 hrs by immunofluorescence assay relative to control; format: organism-based; settings: human gammaherpesvirus 4, raji, 1 µM; method in brief: as §3
[45] = Growth inhibition of human HBC5 cells after 48 hrs by sulforhodamine B assay; format: functional; settings: HBC5, 48 h; method in brief: as §1
[46] = tested on: SF-539; assay: Growth inhibition of human SF539 cells after 48 hrs by sulforhodamine B assay; format: functional; settings: SF-539, 48 h; method in brief: as §1

T1 sequence (Q05655 whole entry, the tested form may be a part): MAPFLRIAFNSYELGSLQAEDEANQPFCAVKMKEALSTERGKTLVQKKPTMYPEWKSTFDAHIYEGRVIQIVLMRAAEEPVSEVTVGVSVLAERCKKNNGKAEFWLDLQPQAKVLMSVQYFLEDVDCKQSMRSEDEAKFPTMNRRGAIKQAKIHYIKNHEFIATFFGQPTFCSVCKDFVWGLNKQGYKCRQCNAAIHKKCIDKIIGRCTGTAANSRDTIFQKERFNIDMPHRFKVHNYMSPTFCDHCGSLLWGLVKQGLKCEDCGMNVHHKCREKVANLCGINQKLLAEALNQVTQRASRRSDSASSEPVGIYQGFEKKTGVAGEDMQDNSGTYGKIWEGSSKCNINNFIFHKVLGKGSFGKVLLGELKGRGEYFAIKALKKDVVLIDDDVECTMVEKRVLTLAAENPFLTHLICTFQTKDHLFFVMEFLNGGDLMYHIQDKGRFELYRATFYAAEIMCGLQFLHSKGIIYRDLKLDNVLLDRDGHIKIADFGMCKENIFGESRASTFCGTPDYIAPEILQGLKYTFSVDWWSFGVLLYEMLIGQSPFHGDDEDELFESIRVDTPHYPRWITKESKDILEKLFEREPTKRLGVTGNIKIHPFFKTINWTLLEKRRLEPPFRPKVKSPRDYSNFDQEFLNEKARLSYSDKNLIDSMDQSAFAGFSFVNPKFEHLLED

## CC(=O)Nc1ccc(O)cc1CCCC[C@@H]1C[C@@H]2C[C@@]3(O[C@H](CCC3(C)C)CC(=O)O[C@@H](CO)CC(=O)O2)O1
[1]
  GI50: > 100 µM
[2]
  Ki: 0.69 µM
[3]
  logP: 2.3
[4]
  GI50: > 100 µM
[5]
  GI50: > 100 µM
[6]
  GI50: 55 µM
[7]
  GI50: 43.7 µM
[8]
  GI50: > 100 µM
[9]
  GI50: > 100 µM
[10]
  GI50: > 100 µM
[11]
  GI50: > 100 µM
[12]
  GI50: > 100 µM
[13]
  GI50: > 100 µM
[14]
  GI50: > 100 µM
[15]
  GI50: 53.7 µM
[16]
  GI50: 72.4 µM
[17]
  GI50: 70.8 µM
[18]
  GI50: > 100 µM
[19]
  viability at 0.1 µM: 60%
[20]
  GI50: 74.1 µM
[21]
  GI50: > 100 µM
[22]
  Activity: 2%
[23]
  GI50: > 100 µM
[24]
  GI50: > 100 µM
[25]
  GI50: > 100 µM
[26]
  viability at 1 µM: 60%
[27]
  GI50: > 100 µM
[28]
  GI50: > 100 µM
[29]
  GI50: 87.1 µM
[30]
  GI50: > 100 µM
[31]
  GI50: > 100 µM
[32]
  GI50: 60.3 µM
[33]
  GI50: > 100 µM
[34]
  GI50: > 100 µM
[35]
  GI50: > 100 µM
[36]
  GI50: > 100 µM
[37]
  GI50: > 100 µM
[38]
  GI50: > 100 µM
[39]
  GI50: > 100 µM
[40]
  Ki: 8.7 µM
[41]
  GI50: > 100 µM
[42]
  GI50: > 100 µM
[43]
  GI50: > 100 µM
[44]
  Activity: 2.1%
[45]
  GI50: > 100 µM
[46]
  GI50: > 100 µM

## COc1cccc(CCCC[C@@H]2C[C@@H]3C[C@@]4(O[C@H](CCC4(C)C)CC(=O)O[C@@H](CO)CC(=O)O3)O2)c1
[1]
  GI50: 12 µM
[2]
  Ki: 0.0097 µM
[3]
  logP: 4.4
[4]
  GI50: 14.5 µM
[5]
  GI50: 13.5 µM
[6]
  GI50: 11 µM
[7]
  GI50: 11 µM
[8]
  GI50: 11.5 µM
[9]
  GI50: 13.5 µM
[10]
  GI50: 11.2 µM
[11]
  GI50: 2.51 µM
[12]
  GI50: 17.4 µM
[13]
  GI50: 14.1 µM
[14]
  GI50: 15.8 µM
[15]
  GI50: 11.7 µM
[16]
  GI50: 7.94 µM
[17]
  GI50: 15.8 µM
[18]
  GI50: 16.2 µM
[19]
  viability at 0.1 µM: 60%
[20]
  GI50: 11 µM
[21]
  GI50: 13.8 µM
[22]
  Activity: 2.6%
[23]
  GI50: 17 µM
[24]
  GI50: 13.8 µM
[25]
  GI50: 9.55 µM
[26]
  viability at 1 µM: 60%
[27]
  GI50: 18.2 µM
[28]
  GI50: 16.2 µM
[29]
  GI50: 15.1 µM
[30]
  GI50: 12.6 µM
[31]
  GI50: 19.1 µM
[32]
  GI50: 10.2 µM
[33]
  GI50: 11.5 µM
[34]
  GI50: 6.61 µM
[35]
  GI50: 13.8 µM
[36]
  GI50: 13.5 µM
[37]
  GI50: 1.7 µM
[38]
  GI50: 17 µM
[39]
  GI50: 2.57 µM
[40]
  Ki: 0.33 µM
[41]
  GI50: 11.5 µM
[42]
  GI50: 4.9 µM
[43]
  GI50: 13.8 µM
[44]
  Activity: 5.2%
[45]
  GI50: 18.6 µM
[46]
  GI50: 10 µM
